Measured values pooled from the literature.
Lines come from different studies, so protocols differ.
Method: competition with immobilised ligand
RPS6KA4 N-terminal kinase domain: Ribosomal protein S6 kinase alpha-4, N-terminal kinase domain (RPS6KA4, Homo sapiens, UniProt O75676)
RPS6KA4 C-terminal kinase domain: Ribosomal protein S6 kinase alpha-4, C-terminal kinase domain (RPS6KA4, Homo sapiens, UniProt O75676)

For `O=C(c1ccc(Nc2nccc(-c3cc4ccccc4s3)n2)cc1)N1CCC(N2CCCC2)CC1`, the remaining binding was 100% (RPS6KA4 N-terminal kinase domain; binding; 1 µM).
`c1cnn2ncc(-c3ccnc(N4CCC45COC5)n3)c2c1` has a remaining binding of 55% (RPS6KA4 C-terminal kinase domain; binding; 1 µM).
`CCN1CCN(Cc2ccc(C(=O)Nc3ccc(C)c(Oc4ccc5c(c4)CC(=O)N5)c3)cc2C(F)(F)F)CC1` has a remaining binding of 100% (RPS6KA4 C-terminal kinase domain; binding; 1 µM).
With `O=C(NCCCC1CCCCC1)c1ccc(CNC(=O)c2cnn(-c3ccccc3)c2C(F)(F)F)cc1` the remaining binding was 90% (RPS6KA4 C-terminal kinase domain; cell-free assay; 0.1 µM).
The remaining binding of `O=C(c1ccc(Nc2ncc(Cl)c(-c3ccc(Cl)s3)n2)cc1)N1CCC(N2CCCC2)CC1` is reported as 100% (RPS6KA4 N-terminal kinase domain; binding; 1 µM).
For `O=C(NCc1ncc(C(F)(F)F)cc1Cl)c1ccc2c(c1)C1(CCS(=O)(=O)CC1)[C@@H](C1CC1)N2S(=O)(=O)c1ccc(F)cc1`, the remaining binding was 84% (RPS6KA4 C-terminal kinase domain; cell-free assay; 1 µM).
`O=C(Nc1c[nH]nc1C(=O)NC1CCNCC1)c1cc(F)cc(F)c1` gave a remaining binding of 34% (RPS6KA4 C-terminal kinase domain; binding; 1 µM).
`CN(C)c1ncc(F)c(-c2cnn3ncccc23)n1` has a remaining binding of 89% (RPS6KA4 N-terminal kinase domain; binding; 1 µM).
`Cc1c(NC(=O)c2cc(C(N)=O)nc3cc(F)ccc23)c(C(F)(F)F)nn1Cc1ccc(C#N)cc1` gave a remaining binding of 85% (RPS6KA4 C-terminal kinase domain; cell-free assay; 1 µM).
`N[C@@H]1CCN(c2nccc(-c3cnn4ncccc34)n2)C1` has a remaining binding of 100% (RPS6KA4 C-terminal kinase domain; binding; 1 µM).
`Cc1cnc(Nc2ccc(C(=O)N3CCC(N4CCCC4)CC3)cc2)nc1-c1cc2ccccc2s1` gave a remaining binding of 100% (RPS6KA4 N-terminal kinase domain; binding; 1 µM).
With `c1cncc(-c2cccc(Nc3nccc(NC4CCCCC4)n3)c2)c1` the remaining binding was 100% (RPS6KA4 C-terminal kinase domain; binding; 10 µM).
`O=C(O)[C@H]1[C@H](Cn2nnc3ccccc3c2=O)CC[C@@H]1C(=O)c1ccc(OCCC2CCOCC2)cc1` gave a remaining binding of 100% (RPS6KA4 N-terminal kinase domain; cell-free assay; 1 µM).
With `FC(F)(F)Oc1cccc(-c2cnc3ccc(-c4ccncc4)nn23)c1` the remaining binding was 87% (RPS6KA4 C-terminal kinase domain; binding; 5 µM).
`COc1cnc(Nc2cccc(S(N)(=O)=O)c2)nc1N1CCN(c2ccccc2)C(=O)C1` gave a remaining binding of 100% (RPS6KA4 N-terminal kinase domain; binding; 1 µM).
The remaining binding of `CN(CCCC(F)(F)F)c1nccc(-c2cnn3ncccc23)n1` is reported as 100% (RPS6KA4 N-terminal kinase domain; binding; 1 µM).
With `CNC(=O)[C@@H]1CC[C@@H](n2c(-c3ccc4cnccc4c3)nc3ccc(C(=O)NCc4cccc(C(N)=O)c4)cc32)C1` the remaining binding was 100% (RPS6KA4 N-terminal kinase domain; binding; 1 µM).
With `Nc1ncc2c(n1)-c1c([nH]c3ccc(C#CC4CC4)cc13)CCCC2` the remaining binding was 93% (RPS6KA4 C-terminal kinase domain; binding; 1 µM).
With `CS(=O)(=O)NCC[C@H](NC(=O)c1cncc2c1cnn2-c1ccc(F)cc1)c1ccnc(S(C)(=O)=O)c1` the remaining binding was 85% (RPS6KA4 N-terminal kinase domain; cell-free assay; 1 µM).
`O=C(NCCCN1CCOCC1)c1ccc(Nc2nccc(-c3cc4ccccc4s3)n2)cc1` has a remaining binding of 19% (RPS6KA4 C-terminal kinase domain; binding; 1 µM).
`COc1cnc(Nc2cccc(S(N)(=O)=O)c2)nc1N1CCN(c2ccccc2)CC1` has a remaining binding of 89% (RPS6KA4 C-terminal kinase domain; binding; 1 µM).
`O=C(NCCCN1CCOCC1)c1ccc(Nc2ncc(Cl)c(-c3ccc(Cl)s3)n2)cc1` gave a remaining binding of 100% (RPS6KA4 N-terminal kinase domain; binding; 1 µM).
With `O=S(=O)(NC1CCC(c2cc(F)ccc2F)(S(=O)(=O)c2ccc(Cl)cc2)CC1)C(F)(F)F` (stereo not drawn) the remaining binding was 100% (RPS6KA4 N-terminal kinase domain; cell-free assay; 1 µM).
For `O=C(c1ccc(Nc2ncc(Cl)c(-c3cc4ccccc4s3)n2)cc1)N1CCC(N2CCCC2)CC1`, the remaining binding was 100% (RPS6KA4 N-terminal kinase domain; binding; 1 µM).
The remaining binding of `C[C@@H]1CCN(c2nccc(-c3cnn4ncccc34)n2)C1` is reported as 58% (RPS6KA4 C-terminal kinase domain; binding; 1 µM).
`O=C(NCC1CCOCC1)c1n[nH]cc1NC(=O)c1c(F)cccc1F` gave a remaining binding of 29% (RPS6KA4 C-terminal kinase domain; binding; 1 µM).
`CN(C(=O)c1ccccc1)c1cc(N(C)c2ccc3c(c2)CCc2ccc(C(=O)NCCN4CCOCC4)cc2C3=O)ccc1F` has a remaining binding of 59% (RPS6KA4 N-terminal kinase domain; cell-free assay; 1 µM).
`COc1ncc2cc3ccccc3nc2c1C#N` has a remaining binding of 58% (RPS6KA4 C-terminal kinase domain; cell-free assay; 5 µM).
The remaining binding of `C[C@@H](c1ccc(-n2cnc3c(N)ncnc32)cc1)N1CCc2nn(C)c(Cc3ccccc3)c2C1=O` is reported as 84% (RPS6KA4 N-terminal kinase domain; binding; 0.1 µM).
The remaining binding of `Cc1cnn2ncc(-c3ccnc(N(C)C)n3)c2c1` is reported as 97% (RPS6KA4 N-terminal kinase domain; binding; 1 µM).
For `COc1ccc2c(c1)O[C@@H](c1ccc(OC)c(OC)c1)C[C@H]2NC(=O)C1(c2ccc3c(c2)OC(F)(F)O3)CC1`, the remaining binding was 81% (RPS6KA4 C-terminal kinase domain; cell-free assay; 1 µM).
`F[C@@H]1CCN(c2nccc(-c3cnn4ncccc34)n2)C1` has a remaining binding of 90% (RPS6KA4 N-terminal kinase domain; binding; 1 µM).
For `C=CC(=O)N1CCC(C(=O)NCC(=O)N2CCN(c3nc(-c4cnc(N)nc4C(F)F)nc(N4CCOCC4)n3)CC2)CC1`, the remaining binding was 82% (RPS6KA4 N-terminal kinase domain; binding; 1 µM).
